Measured values as given in ChEMBL document CHEMBL1135477, “Antifungal agents. 10. New derivatives of 1-[(aryl)[4-aryl-1H-pyrrol-3-yl]methyl]-1H-imidazole, synthesis, anti-candida activity, and quantitative structure-analysis relationship studies” (J Med Chem, 2002).
Converted amounts (≈) assume the structure as drawn.

Tests used:
Assay type in all cases: functional
Candida albicans [1] = assay: IIn vitro antifungal activity against 40 strains of Candida albicans at pH 7.2; minimum inhibitory concentration (range is from 2 to 64)
Procedure, shortened: (§1)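 Broth serial-dilution MIC against 40 clinical C. albicans isolates from hospitalized patients, grown in Sabouraud broth at pH 7.2 or 5.8. Cells were pre-grown 18 h at 37 °C, inoculated at 10³/mL, and read at 24 h, 37 °C. Doubling dilutions ran 0.25–256 μg/mL from a DMSO/water solution. MIC was the lowest concentration with no visible growth against a DMSO/water blank.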

Candida [2] = assay: Tested In vitro for antifungal activity against Candida species. at pH 7.2; (percent of resistant species at 256 ug/mL)
Procedure, shortened: (§2)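 Broth serial-dilution test in Sabouraud broth at pH 7.2 or 5.8, against 3 fresh clinical non-albicans isolates (two C. glabrata, one C. krusei). Inocula were 10³/mL, pre-grown 18 h at 37 °C. Compound was twofold-diluted over 0.25–256 µg/mL and read at 24 h, 37 °C for visible growth.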

Candida [3] = assay: Tested in vitro for antifungal activity against Candida species. at pH 5.8 (percent of resistant species at 256 ug/mL); procedure, shortened: as §2
Candida albicans [4] = assay: In vitro antifungal activity against 40 strains of Candida albicans at pH 5.8; procedure, shortened: as §1
[5] = biological target: Lanosterol 14-alpha demethylase (Candida albicans (strain SC5314 / ATCC MYA-2876) (Yeast), UniProt P10613); assay: Anticandida activity- (MIC90 compound) / (MIC90 bifonazole)
Sequence of Lanosterol 14-alpha demethylase (P10613 whole entry): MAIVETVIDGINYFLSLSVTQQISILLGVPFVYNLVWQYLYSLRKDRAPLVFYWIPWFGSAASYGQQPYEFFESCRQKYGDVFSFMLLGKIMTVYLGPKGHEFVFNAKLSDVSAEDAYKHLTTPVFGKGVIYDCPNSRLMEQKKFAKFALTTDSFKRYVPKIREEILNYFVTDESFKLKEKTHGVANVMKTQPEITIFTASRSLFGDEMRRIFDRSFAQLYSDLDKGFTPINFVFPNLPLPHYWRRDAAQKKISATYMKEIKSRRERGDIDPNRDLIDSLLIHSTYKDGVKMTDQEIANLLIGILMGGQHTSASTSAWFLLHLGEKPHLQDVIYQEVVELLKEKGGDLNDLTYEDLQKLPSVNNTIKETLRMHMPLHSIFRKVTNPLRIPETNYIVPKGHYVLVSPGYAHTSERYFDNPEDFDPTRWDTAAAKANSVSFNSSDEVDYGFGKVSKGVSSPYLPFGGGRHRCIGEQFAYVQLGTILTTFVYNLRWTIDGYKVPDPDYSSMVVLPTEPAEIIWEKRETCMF

Candida albicans [6] = assay: In vitro antifungal activity against 40 strains of Candida albicans at pH 5.8; (percent of resistant species at 256 ug/mL)
Procedure, shortened: (§3)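 Broth serial-dilution test in Sabouraud broth at pH 7.2 or 5.8, against 40 fresh clinical C. albicans isolates from hospitalized patients. Inocula were 10³/mL, pre-grown 18 h at 37 °C in Sabouraud dextrose broth. Compound from a DMSO/water stock was twofold-diluted over 0.25–256 µg/mL. Visible growth was read at 24 h, 37 °C.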

Candida albicans [7] = assay: In vitro antifungal activity against 40 strains of Candida albicans at pH 7.2; (percent of resistant species at 256 ug/mL); procedure, shortened: as §3
Candida albicans [8] = assay: TIn vitro antifungal activity against 40 strains of Candida albicans at pH 5.8; (range is from 4 to 64); procedure, shortened: as §1
Candida [9] = assay: Tested In vitro for antifungal activity against Candida species. at pH 7.2; (range is from 1 to 32)
Procedure, shortened: (§4)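 Liquid serial-dilution MIC against 3 freshly isolated clinical Candida strains (two C. glabrata, one C. krusei) in Sabouraud broth at pH 7.2 or 5.8. Inoculum was 10³/mL after 18 h pre-culture at 37 °C, read at 24 h, 37 °C. Range was 0.25–256 μg/mL. Endpoint was no visible growth versus a DMSO/water blank.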

Candida [10] = assay: Tested in vitro for antifungal activity against Candida species. at pH 5.8 (range is from 8 to 256); procedure, shortened: as §4
Candida [11] = assay: Tested In vitro for antifungal activity against Candida species. at pH 7.2; procedure, shortened: as §4
Candida [12] = assay: Tested in vitro for antifungal activity against Candida species. at pH 5.8; procedure, shortened: as §4
Candida albicans [13] = assay: In vitro antifungal activity against 40 strains of Candida albicans at pH 7.2; procedure, shortened: as §1
Candida albicans [14] = assay: IIn vitro antifungal activity against 40 strains of Candida albicans at pH 7.2; minimum inhibitory concentration (range is from 2 to 128); procedure, shortened: as §1
Candida [15] = assay: Tested in vitro for antifungal activity at pH 7.2 (percent of resistant species at 256 ug/mL)
Procedure, shortened: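 Sabouraud broth serial-dilution test (0.25–256 µg/mL, 10³/mL inocula, 24 h at 37 °C), run at the stated pH on clinical isolates: 40 C. albicans and 3 Candida spp. (two C. glabrata, one C. krusei).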

Candida [16] = assay: Tested In vitro for antifungal activity against Candida species. at pH 7.2; (range is from 8 to 256); procedure, shortened: as §4
Candida [17] = assay: Tested in vitro for antifungal activity against Candida species. at pH 5.8 (value ranges from 16 to 128); procedure, shortened: as §4
Candida albicans [18] = assay: In vitro antifungal activity against 40 strains of Candida albicans at pH 5.8; (range is from 4 to 64); procedure, shortened: as §1
Candida albicans [19] = assay: In vitro antifungal activity against 40 strains of Candida albicans at pH 5.8; value ranges from 256 to >256; procedure, shortened: as §1
Candida albicans [20] = assay: In vitro antifungal activity against 40 strains of Candida albicans at pH 5.8 (percent of resistant species at 256 ug/mL); procedure, shortened: as §3
Candida albicans [21] = assay: In vitro antifungal activity against 40 strains of Candida albicans at pH 7.2; value ranges from 128 to >256; procedure, shortened: as §1
Candida [22] = assay: Tested In vitro for antifungal activity against Candida species. at pH 7.2 (percent of resistant species at 256 ug/mL); procedure, shortened: as §2
Candida albicans [23] = assay: In vitro antifungal activity against Candida albicans (40 strains) at pH 7.2; (percent of resistant species at 256 ug/mL); procedure, shortened: as §3
Candida albicans [24] = assay: In vitro antifungal activity against 40 strains of Candida albicans at pH 5.8; (range is from 0.25 to 64); procedure, shortened: as §1
Candida albicans [25] = assay: In vitro antifungal activity against 40 strains of Candida albicans at pH 7.2; minimum inhibitory concentration (range is from 1 to 32); procedure, shortened: as §1
Candida [26] = assay: Tested In vitro for antifungal activity against Candida species. at pH 7.2; (range is from 2 to 32); procedure, shortened: as §4
Candida [27] = assay: Tested in vitro for antifungal activity against Candida species. at pH 5.8 (range is from 4 to 16); procedure, shortened: as §4

## N#Cc1ccc(-c2c[nH]cc2[C@H](c2ccc(Cl)cc2Cl)n2ccnc2)cc1
Candida albicans [1]
  Range: 64 µg/mL
Candida [2]
  Resistance: 0%
Candida [3]
  Resistance: 0%
Candida albicans [4]
  MIC: 41.3 µg/mL (≈ 105 µM)
  MIC50: 8 µg/mL (≈ 20.3 µM)
  MIC90: 32 µg/mL (≈ 81.4 µM)
[5]
  Ratio: 6.3
Candida albicans [6]
  Resistance: 0%
Candida albicans [7]
  Resistance: 0%
Candida albicans [8]
  Range: 64 µg/mL
Candida [9]
  Range: 32 µg/mL
Candida [10]
  Range: 256 µg/mL
Candida [11]
  MIC: 32.4 µg/mL (≈ 82.4 µM)
  MIC50: 16 µg/mL (≈ 40.7 µM)
  MIC90: 64 µg/mL (≈ 163 µM)
Candida [12]
  MIC: 58 µg/mL (≈ 147 µM)
  MIC50: 64 µg/mL (≈ 163 µM)
  MIC90: 256 µg/mL (≈ 651 µM)
Candida albicans [13]
  MIC: 13.2 µg/mL (≈ 33.6 µM)
  MIC50: 8 µg/mL (≈ 20.3 µM)
  MIC90: 32 µg/mL (≈ 81.4 µM)

## Clc1ccc([C@H](c2c[nH]cc2-c2ccc(-c3ccccc3)cc2)n2ccnc2)c(Cl)c1
Candida albicans [14]
  Range: 128 µg/mL
Candida [3]
  % R: 0%
Candida [15]
  Resistance: 0%
Candida albicans [4]
  MIC: 10.1 µg/mL (≈ 22.6 µM)
  MIC50: 8 µg/mL (≈ 18 µM)
  MIC90: 8 µg/mL (≈ 18 µM)
[5]
  Ratio: 5.6
Candida albicans [6]
  Resistance: 0%
Candida albicans [7]
  Resistance: 0%
Candida [16]
  Range: 256 µg/mL
Candida [17]
  Range: 128 µg/mL
Candida [11]
  MIC: 90.6 µg/mL (≈ 204 µM)
  MIC50: 8 µg/mL (≈ 18 µM)
  MIC90: 256 µg/mL (≈ 576 µM)
Candida [12]
  MIC: 53.3 µg/mL (≈ 120 µM)
  MIC50: 16 µg/mL (≈ 36 µM)
  MIC90: 128 µg/mL (≈ 288 µM)
Candida albicans [13]
  MIC: 14.9 µg/mL (≈ 33.5 µM)
  MIC50: 8 µg/mL (≈ 18 µM)
  MIC90: 8 µg/mL (≈ 18 µM)
Candida albicans [18]
  Range: 64 µg/mL

## CC(C)(C)c1ccc(-c2c[nH]cc2[C@@H](c2ccc(Cl)cc2Cl)n2ccnc2)cc1
Candida albicans [19]
  Range: >256 µg/mL
Candida [3]
  Resistance: 100%
Candida albicans [4]
  MIC: 256 µg/mL (≈ 603 µM)
  MIC50: > 256 µg/mL
  MIC90: > 256 µg/mL
[5]
  Ratio: 47
Candida albicans [20]
  Resistance: 97%
Candida albicans [21]
  Range: >256 µg/mL
Candida [22]
  Resistance: 100%
Candida [11]
  MIC50: > 256 µg/mL
  MIC90: > 256 µg/mL
  Range: >256 µg/mL
Candida [12]
  MIC50: > 256 µg/mL
  MIC90: > 256 µg/mL
  Range: >256 µg/mL
Candida albicans [23]
  Resistance: 80%
Candida albicans [13]
  MIC: 165 µg/mL (≈ 388 µM)
  MIC50: > 256 µg/mL
  MIC90: > 256 µg/mL

## Clc1ccc([C@H](c2c[nH]cc2-c2ccc(-n3cccc3)cc2)n2ccnc2)c(Cl)c1
Candida albicans [24]
  Range: 64 µg/mL
Candida [2]
  Resistance: 0%
Candida [3]
  Resistance: 0%
Candida albicans [4]
  MIC: 3.95 µg/mL (≈ 9.12 µM)
  MIC50: 2 µg/mL (≈ 4.62 µM)
  MIC90: 4 µg/mL (≈ 9.23 µM)
[5]
  Ratio: 0.72
Candida albicans [6]
  Resistance: 0%
Candida albicans [7]
  Resistance: 0%
Candida albicans [25]
  Range: 32 µg/mL
Candida [26]
  Range: 32 µg/mL
Candida [27]
  Range: 16 µg/mL
Candida [11]
  MIC: 14.1 µg/mL (≈ 32.6 µM)
  MIC50: 4 µg/mL (≈ 9.23 µM)
  MIC90: 32 µg/mL (≈ 73.8 µM)
Candida [12]
  MIC: 9.3 µg/mL (≈ 21.5 µM)
  MIC50: 8 µg/mL (≈ 18.5 µM)
  MIC90: 16 µg/mL (≈ 36.9 µM)
Candida albicans [13]
  MIC: 4.4 µg/mL (≈ 10.2 µM)
  MIC50: 2 µg/mL (≈ 4.62 µM)
  MIC90: 4 µg/mL (≈ 9.23 µM)
